CSC inhib = blocks cancer stem cells; cancer stem cell-like cells viability, luminescence; inhibition, % at 7.5 µM; 300,000 tested, 1.1% active; AID 2717; in the data active = inhibition above about 75%; inconclusive = no clear call, values can overlap the other calls; tested in HMLE shEcad cells
T cruzi repl = blocks replication of Trypanosoma cruzi; T. cruzi beta-gal in NIH3T3, luminescence, 90 h; inhibition, % (no concentration beside the values); 300,000 tested, 1.4% active;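 active = mean inhibition across valid replicates above about 55%, limit read from the data; inconclusive = mean below that limit but half or more replicates reach it; inactive = mean below it, under half of replicates reach it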;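 also: signal also drops with host cell toxicity which is not excluded here; 0% = plate median of DMSO wells and 100% = zero luminescence signal; higher percent means less beta-gal luminescence so fewer parasites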
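Assay system: NIH/3T3 host cells with β-galactosidase reporter T. cruzi; input: 5,000 host fibroblasts per well; compound: single 50 nL compound addition per well in DMSO; timing: ≥90 h infection period, 3 h prior cell attachment; measured by: GalScreen β-gal luminescence, detergent lysis, 60 min; evaluation: percent inhibition of parasite-derived β-gal signal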
Calb FLC = C. albicans growth modulation with fluconazole; 300,000 tested, 0.57% active; growth inhibition, % (concentration not given with the values); AID 1979; C. albicans CaCi-2 (fluconazole-resistant clinical isolate) + fluconazole, Alamar Blue growth, 48 h;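 active = growth inhibition above about 58% in most replicates, limit read from the data, passing the limit was not always enough; inconclusive = exactly half the replicates above a set limit; inactive = most replicates below a set limit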;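 also: all wells also contain fluconazole at 8 µg/ml as a sub-toxic cotreatment; 0% = median of DMSO wells and 100% = median of geldanamycin control wells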
Mdm2 MdmX PPI = disrupts the human Mdm2-MdmX interaction; O15151+Q00987; SaOS-2 split-luciferase Mdm2/MdmX complementation, luminescence; inhibition, % at 8 µM; 330,000 tested, 3% active; AID 485346;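 active = inhibition of at least 50% at 8 µM in the primary screen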
Target sequence (O15151 whole entry, looked up): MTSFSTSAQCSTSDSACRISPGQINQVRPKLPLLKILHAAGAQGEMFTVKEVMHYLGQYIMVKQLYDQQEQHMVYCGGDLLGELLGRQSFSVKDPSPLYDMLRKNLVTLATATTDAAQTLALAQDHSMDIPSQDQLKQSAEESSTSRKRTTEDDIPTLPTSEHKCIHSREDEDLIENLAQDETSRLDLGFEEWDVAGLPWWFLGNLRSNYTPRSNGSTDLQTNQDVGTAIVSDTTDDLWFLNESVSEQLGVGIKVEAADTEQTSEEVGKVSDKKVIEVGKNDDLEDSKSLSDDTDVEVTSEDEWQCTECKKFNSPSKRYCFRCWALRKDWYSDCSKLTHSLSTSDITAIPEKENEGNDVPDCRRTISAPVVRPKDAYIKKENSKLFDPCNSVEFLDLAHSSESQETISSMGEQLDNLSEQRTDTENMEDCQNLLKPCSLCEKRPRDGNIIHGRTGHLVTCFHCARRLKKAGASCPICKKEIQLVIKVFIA
Target sequence (Q00987 whole entry, looked up): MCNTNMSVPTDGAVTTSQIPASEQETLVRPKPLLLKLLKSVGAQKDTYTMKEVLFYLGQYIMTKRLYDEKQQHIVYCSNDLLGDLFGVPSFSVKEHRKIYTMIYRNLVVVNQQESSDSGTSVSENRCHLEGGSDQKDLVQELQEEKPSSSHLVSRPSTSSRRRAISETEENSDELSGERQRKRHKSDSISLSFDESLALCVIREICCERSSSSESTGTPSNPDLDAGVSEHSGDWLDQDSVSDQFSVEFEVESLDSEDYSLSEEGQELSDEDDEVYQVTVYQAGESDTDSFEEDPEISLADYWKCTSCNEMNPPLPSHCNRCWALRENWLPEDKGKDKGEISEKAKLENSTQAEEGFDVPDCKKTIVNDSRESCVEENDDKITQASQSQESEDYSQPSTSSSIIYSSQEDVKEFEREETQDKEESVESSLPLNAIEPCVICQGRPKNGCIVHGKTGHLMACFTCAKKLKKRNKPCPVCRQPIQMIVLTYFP
SKKanGAS inh = inhibitors of SKKanGAS S. pyogenes growth in kanamycin (SK-promoter or general growth effect). BacTiter-Glo, 6 h. inhibition, % at 7.5 µM. 300,000 tested, 1.3% active. AID 1662;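 active = mean replicate score, as percent of positive control median, at least 50; inconclusive = mean below 50 but one replicate at or above 50; inactive = mean and every replicate below 50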;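 also: strain carries kanamycin resistance gene driven by streptokinase promoter and grows in 40 µg/ml kanamycin; loss of luminescence reflects streptokinase promoter inhibition or plain growth inhibition; 0% = median of DMSO wells and 100% = positive control at its reference dose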
Beta apoptosis = blocks beta cell apoptosis | protection from apoptosis, % (no concentration beside the values) | AID 435005 | INS-1E cytokine-induced death, ATP luminescence, 48 h; percent of positive-control rescue, neutral wells zero | 300,000 tested, 0.8% active;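 active = Every replicate reaches about 75%, or at least half do and their mean reaches it too, limit read from the data; inconclusive = At least half of replicates reach the limit but their mean does not; inactive = Under half of replicates reach the limit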;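 also: 0% = cytokine-treated negative control wells and 100% = positive control rescue; higher means more ATP so stronger rescue from cytokine killing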
Mdm2-MdmX conf = human Mdm2/MdmX binding inhibition, confirmed. luminescent assay. inhibition, % at 8 µM. 10,000 tested, 55% active. shares compounds with Mdm2 MdmX PPI. AID 489028; in the data active = inhibition above about 40%
FLuc counter = inhibits full-length luciferase, flagging false Mdm2/MdmX hits; shares compounds with Mdm2 MdmX PPI; SaOS-2 full-length luciferase counterscreen, luminescence; inhibition, % at 8 µM; 6,200 tested, 77% active;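 active = mean inhibition at 8 µM reaching about 37%, which flags the compound as non-specific, limit read from the data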;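 also: p53-null SaOS-2 cells with luciferase driven by a doxycycline-inducible promoter; compound on cells about two nights before reading with doxycycline added after day one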
* = called active by the depositor; ? = inconclusive; · = no result shown. Shown are actives, neighbours in structure and some others; about 5.7% of the full set was active somewhere.

SMILES | CSC inhib | T cruzi repl | Calb FLC | Mdm2 MdmX PPI | SKKanGAS inh | Beta apoptosis | Mdm2-MdmX conf | others
Cc1ccc(C(=O)c2cc([N+](=O)[O-])ccc2N2CCCCC2)cc1C | -19 | 6 | -4 | 64* | 10 | · | 58* | FLuc counter=60*
Cc1ccc2c(c1)N(CC(=O)NC1CCCC(C)C1C)C(=O)c1cccnc1O2 (configuration not stated) | 0 | -5 | -7 | 18 | 8 | 3 | ·
COC(=O)c1ccc(N/C=C/C(=O)c2ccccc2)cc1 | 13 | -7 | -2 | -64 | 10 | 1 | ·
Cc1nc(N2CCN(c3ccccn3)CC2)c2c(C)c(C(=O)N3CCN(c4ccccc4F)CC3)sc2n1 | · | 28 | -19 | · | 25 | -1 | ·
COc1ccc(NC(=O)COc2ccc(/C=C/c3cc[n+](C)cc3)cc2OC)cc1 | -12 | -1 | 2 | -9 | 3 | 23 | ·
COc1cccc(C(C(=O)NC(C)(C)C)N(CCc2ccccc2)C(=O)CCC(=O)Nc2cc(C)on2)c1OC (configuration not stated) | 0 | 2 | 13 | 7 | 3 | 3 | ·
N#C/C(=N\Nc1ccc(Cl)cc1)C(=O)c1ccccc1 | 59 | -6 | 26 | 84* | 30 | 99* | 56* | FLuc counter=44*
Cc1cccc(N(C(=O)c2csnn2)C(C(=O)NC2CCCCC2)c2ccncc2)c1 (configuration not stated) | 59 | ? | 14 | -2 | -11 | 3 | ·
O=[N+]([O-])c1c(Nc2ccc(O)cc2)cc(N2CCOCC2)c2nonc12 | -2 | -17 | -11 | 51* | 6 | 9 | 18
COc1ccc(C(=O)C2CCCN(Cc3cc(C)c(O)c(C)c3)C2)c(OC)c1 (configuration not stated) | ? | 27 | -2 | 0 | 0 | 2 | ·
CCCCc1nc2cc(C(=O)N3CCCC(OCCC)C3)ccc2o1 (configuration not stated) | -8 | 8 | -3 | -44 | -3 | -5 | ·
O=C(Cc1ccccc1)Nc1ncnc2c1C(c1ccccc1)c1c(ccc3ccccc13)O2 (configuration not stated) | 42 | · | · | 90* | · | 13 | 23
COc1ccc(CN(C(=O)c2snc(C(N)=O)c2N)C(C(=O)NC2CCCC2)c2cc(OC)ccc2OC)cc1 (configuration not stated) | -5 | 14 | 11 | 12 | 3 | -6 | ·
O=C(COC(=O)c1cccc([N+](=O)[O-])c1)c1ccc2c(c1)OCO2 | -3 | 3 | · | -2 | -5 | -2 | ·
CCN1CCN(C(c2ccc(C(F)(F)F)cc2)c2ccc3cccnc3c2O)CC1 (configuration not stated) | 104* | 40 | -2 | 74* | 100* | 86* | 78* | FLuc counter=31
CC(=O)c1c(C)[nH]c(C(=O)CSc2nnc(-c3cccs3)n2Cc2ccccc2)c1C | 4 | -3 | 35 | 18 | 10 | 1 | ·
O=C(c1ccc(Br)cc1)c1cc([N+](=O)[O-])ccc1N1CCCCC1 | 72 | 40 | 11 | 58* | 7 | 54 | 52* | FLuc counter=95*
CCCNc1nc2c(c(=O)[nH]c(=O)n2C)n1Cc1cccc(Br)c1 | 16 | 19 | -47 | 66* | -1 | -3 | 35
CN1CCN(c2ccc([N+](=O)[O-])cc2C(=O)c2ccc(Br)cc2)CC1 | 62 | -15 | -6 | 54* | 0 | 3 | 59* | FLuc counter=60*
O=[N+]([O-])c1ccc(Oc2ccc(F)cc2)c2ccncc12 | 24 | 4 | -5 | 60* | 35 | 5 | 56* | FLuc counter=23
CC(=O)Nc1ccc(NS(=O)(=O)c2ccc(-c3cnc(C4CC4)o3)cc2)cc1 | · | 15 | 12 | 43 | -12 | · | ·
CNC[C@H](Cc1ccccc1)NC[C@@H](Cc1cccc2ccccc12)NCCc1ccc(C)cc1 | 108* | 48 | 111* | 100* | 94* | 107* | 86* | FLuc counter=51*
Cc1ccc(C(OCC(O)CNCc2ccc(F)cc2)c2ccccc2)cc1 (configuration not stated) | 50 | -13 | -10 | 25 | 7 | 26 | ·
COc1ccccc1NC(=O)c1nc(S(=O)(=O)Cc2ccccc2)ncc1Cl | -6 | 38 | -7 | 97* | 13 | 77* | 70* | FLuc counter=51*
CCOc1ccc(C(=O)CC(Sc2ccc(C)cc2)C(=O)O)cc1 (configuration not stated) | 4 | -17 | -14 | 4 | 22 | -27 | ·
SMILES | CSC inhib | T cruzi repl | Calb FLC | Mdm2 MdmX PPI | SKKanGAS inh | Beta apoptosis | Mdm2-MdmX conf | others
COC(=O)c1cc2sccc2n1Cc1nc(-c2ccc(Cl)cc2)oc1C | -2 | -8 | -1 | 51* | 1 | -3 | 15
Cc1nnc(SC(=O)N2c3ccccc3Sc3ccccc32)s1 | 53 | 8 | 3 | 97* | -5 | -12 | 98* | FLuc counter=52*
COc1cc(/C=C/[N+](=O)[O-])ccc1OC(=O)/C=C/c1ccc(F)cc1 | · | 41 | 0 | 73* | -11 | · | 71* | FLuc counter=51*
CCN(C(=O)c1cn(C)c(=O)c2ccccc12)c1ccccc1F | -5 | -9 | 5 | 21 | 0 | -7 | ·
Cn1c(=O)cc(OCCCC(=O)NC2CCCC2)c2ccccc21 | 6 | 5 | -25 | 67* | 3 | -29 | 48* | FLuc counter=86*
CC12CCC(=O)N1C(C(=O)NNC(=O)c1ccc(Br)cc1)CS2 (configuration not stated) | · | · | · | 23 | · | 0 | ·
CCCC(=O)NC(c1ccc(OC)cc1)c1c(O)ccc2ccccc12 (configuration not stated) | 50 | 0 | -6 | 50* | 9 | 1 | 39 | FLuc counter=61*
Oc1c(CN2CCc3ccccc3C2)cc(Cl)c2cccnc12 | 84* | 51 | 83* | 70* | 89* | 8 | 80* | FLuc counter=46*
CCN(CC)S(=O)(=O)c1cccc(-c2nnc(SCc3nc4ccccc4s3)o2)c1 | -14 | 22 | 12 | -3 | 4 | 1 | ·
Cc1cc(C)nc(SCC(=O)Nc2ccc(Br)cn2)n1 | -16 | 9 | 3 | 27 | 0 | 2 | ·
Cc1nc(NC(=O)c2ccccc2)sc1-c1csc(Nc2ccc(Cl)cc2)n1 | -6 | -1 | 13 | -39 | 26 | 5 | ·
Cc1c(CCC(=O)O)c(=O)oc2cc3occ(-c4ccc(F)cc4)c3cc12 | 2 | 8 | -6 | 9 | 11 | 9 | ·
COc1ccc(OC)c(C2C(C(=O)c3ccccc3)=C(C)Nc3nc4ccccc4n32)c1 (configuration not stated) | 4 | 69* | 1 | 98* | 76* | · | 76* | FLuc counter=80*
CCO[C@@H]1OC(C(=O)NCc2nc3ccccc3[nH]2)=C[C@H](C(C)(C)C)[C@H]1CCCO | -5 | 9 | 0 | 54* | 1 | 18 | 50* | FLuc counter=95*
CN(Cc1nc(-c2cnccn2)no1)CC1CCN(Cc2ccccc2)CC1 | 3 | 16 | -5 | 23 | 1 | 43 | ·
CCN(Cc1ccccc1)C(=O)CCc1nc(CN2CCN(C(=O)c3ccc([N+](=O)[O-])cc3)CC2)no1 | 6 | -7 | -6 | 12 | -1 | 2 | ·
CCOC(=O)c1cc2c(N)c(C(=O)c3cc(C#N)c(SC)nc3C)sc2nc1C | 18 | 36 | 56 | 50* | 20 | 16 | 25
CCc1cccc(NC(=O)CCCn2nc(CC)n3c(cc4occc43)c2=O)c1 | -9 | -3 | 54 | 5 | 25 | -1 | ·

From PubChem BioAssay
